Laboratory results taken from ChEMBL document CHEMBL1681730, “17,20-lyase inhibitors. Part 4: design, synthesis and structure-activity relationships of naphthylmethylimidazole derivatives as novel 17,20-lyase inhibitors” (Bioorg Med Chem, 2011).

Columns and labels:
Cytochrome P450 3A4 = Cytochrome P450 3A4 (Homo sapiens, UniProt P08684); assay: Inhibition of human CYP3A4; type: ADME
[1] = biological target: T1, Steroid 17-alpha-hydroxylase/17,20 lyase (Homo sapiens, UniProt P05093); assay: Inhibition of 17,20 lyase activity in human
T1 sequence (P05093 whole entry): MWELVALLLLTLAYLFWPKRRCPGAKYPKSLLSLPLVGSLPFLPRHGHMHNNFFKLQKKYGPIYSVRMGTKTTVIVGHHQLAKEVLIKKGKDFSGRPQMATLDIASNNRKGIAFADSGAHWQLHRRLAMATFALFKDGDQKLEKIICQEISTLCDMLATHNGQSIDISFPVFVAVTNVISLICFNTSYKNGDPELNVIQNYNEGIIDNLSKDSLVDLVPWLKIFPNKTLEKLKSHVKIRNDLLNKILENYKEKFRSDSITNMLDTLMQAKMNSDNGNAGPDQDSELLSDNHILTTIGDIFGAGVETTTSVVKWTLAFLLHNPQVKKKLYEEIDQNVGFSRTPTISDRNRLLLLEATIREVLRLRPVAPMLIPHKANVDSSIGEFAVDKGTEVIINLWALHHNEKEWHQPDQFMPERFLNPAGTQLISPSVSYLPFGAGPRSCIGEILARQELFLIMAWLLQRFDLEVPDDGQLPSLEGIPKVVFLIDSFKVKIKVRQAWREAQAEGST
Summary of the method: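 Recombinant P450c17 (0.5 pmol) with cytochrome b5 (0.5 pmol) and NADPH-P450 reductase (20.8 ng) in 75 mM phosphate pH 7.4 with 1 mM MgCl2. Substrate 10 nM [1,2-3H]-17α-hydroxypregnenolone, 5 mM NADPH, compound 1–1000 nM. Incubated 15 min at 37 °C, ethyl acetate extraction, DHEA separated from substrate by silica TLC (cyclohexane–ethyl acetate 3:2). IC50 taken as 50% reduction in product.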

[2] = Oral bioavailability in Crl:CD(SD)IGS rat at 10 mg/kg by HPLC analysis; type: ADME, organism-based; conditions: in vivo
Summary of the method: (§1)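 Non-fasted male Crl:CD(SD)IGS rats, 8 weeks old, n = 3. Dosed 1 mg/kg iv or 10 mg/kg po. Plasma sampled at 5 (iv only), 10 (iv only), 15, 30 min and 1, 2, 4, 8, 24 h. Plasma deproteinized with acetonitrile, supernatant dried under N2, taken up in mobile phase and analysed by HPLC on an ODS column. […] Mean ± SD.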

[3] = biological target: T2, Steroid 17-alpha-hydroxylase/17,20 lyase (Rattus norvegicus, UniProt P11715); assay: Inhibition of 17,20 lyase activity in Sprague-Dawley rat testicular microsomes; design: species or system Testis
T2 sequence (P11715 whole entry): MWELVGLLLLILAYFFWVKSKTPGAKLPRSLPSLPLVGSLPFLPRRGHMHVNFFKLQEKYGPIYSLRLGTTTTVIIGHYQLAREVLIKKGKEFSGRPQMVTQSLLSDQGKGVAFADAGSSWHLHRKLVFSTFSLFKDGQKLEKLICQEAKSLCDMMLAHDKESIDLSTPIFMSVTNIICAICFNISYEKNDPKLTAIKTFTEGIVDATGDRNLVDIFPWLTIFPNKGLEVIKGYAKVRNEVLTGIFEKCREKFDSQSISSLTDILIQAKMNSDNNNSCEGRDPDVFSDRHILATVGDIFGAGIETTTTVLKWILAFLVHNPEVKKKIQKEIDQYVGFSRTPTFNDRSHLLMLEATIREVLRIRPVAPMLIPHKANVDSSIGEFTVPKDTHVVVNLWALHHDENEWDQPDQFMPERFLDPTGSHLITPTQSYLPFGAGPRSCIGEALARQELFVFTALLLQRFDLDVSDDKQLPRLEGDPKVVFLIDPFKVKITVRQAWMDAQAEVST
Summary of the method: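 Testicular microsomes from 13-week-old male SD rats (7 µg protein) in 75 mM phosphate buffer, pH 7.4, with 10 nM [1,2-3H]-17α-hydroxyprogesterone, 5 mM NADPH, and 1–1000 nM test compound (all final). Compounds were diluted in DMF and then in water. Incubation ran 15 min at 37 °C and was stopped with ethyl acetate. IC50 is the concentration that halves product formation.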

Cytochrome P450 2D6 = Cytochrome P450 2D6 (Homo sapiens, UniProt P10635); assay: Inhibition of human CYP2D6; type: ADME
Summary of the method: (§2)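 Microsomes from human B-lymphoblastoid cells expressing one CYP isoform, with inhibitor at 3, 10 and 30 µmol/L. Buffer 80 mmol/L phosphate pH 7.4 (Tris-HCl pH 7.4 for CYP2C9) with 10 mmol/L MgCl2 and a NADPH-regenerating system. Inhibitor and substrate preincubated 5 min at 37 °C, then microsomes added to start. Marker reactions: tolbutamide hydroxylation (CYP2C8, CYP2C9), bufuralol 1'-hydroxylation (CYP2D6). Control was methanol alone.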

[4] = Tmax in Crl:CD(SD)IGS rat at 10 mg/kg, po by HPLC analysis; type: ADME, organism-based; design: dose 10 mg/kg, route oral; conditions: in vivo; summary of the method: as §1
[5] = AUC (0 to 24 hrs) in Crl:CD(SD)IGS rat at 1 mg/kg, iv by HPLC analysis; type: ADME, organism-based; design: time < 24 hr, dose 1 mg/kg, route intravenous; conditions: plasma
Summary of the method: (§3)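 Male non-fasted 8-week-old rats, n = 3; 1 mg/kg IV or 10 mg/kg oral. Plasma sampled at 5, 10, 15, 30 min and 1, 2, 4, 8, 24 h after IV dosing, or at 15, 30 min and 1, 2, 4, 8, 24 h after oral dosing. Plasma deproteinized with acetonitrile, dried under N₂, taken up in mobile phase, and analysed by reverse-phase HPLC on an ODS column.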

Cytochrome P450 2C9 = Cytochrome P450 2C9 (Homo sapiens, UniProt P11712); assay: Inhibition of human CYP2C9; type: ADME; summary of the method: as §2
[6] = Cmax in Crl:CD(SD)IGS rat at 10 mg/kg, po by HPLC analysis; type: ADME, organism-based; design: dose 10 mg/kg, route oral; conditions: in vivo; summary of the method: as §1
Cytochrome P450c11B3 = biological target: T3, Cytochrome P450c11B3 (Rattus norvegicus, UniProt Q64546); assay: Inhibition of 11-hydroxylase activity in Sprague-Dawley rat adrenal gland; type: tissue-based
T3 sequence (Q64546 whole entry): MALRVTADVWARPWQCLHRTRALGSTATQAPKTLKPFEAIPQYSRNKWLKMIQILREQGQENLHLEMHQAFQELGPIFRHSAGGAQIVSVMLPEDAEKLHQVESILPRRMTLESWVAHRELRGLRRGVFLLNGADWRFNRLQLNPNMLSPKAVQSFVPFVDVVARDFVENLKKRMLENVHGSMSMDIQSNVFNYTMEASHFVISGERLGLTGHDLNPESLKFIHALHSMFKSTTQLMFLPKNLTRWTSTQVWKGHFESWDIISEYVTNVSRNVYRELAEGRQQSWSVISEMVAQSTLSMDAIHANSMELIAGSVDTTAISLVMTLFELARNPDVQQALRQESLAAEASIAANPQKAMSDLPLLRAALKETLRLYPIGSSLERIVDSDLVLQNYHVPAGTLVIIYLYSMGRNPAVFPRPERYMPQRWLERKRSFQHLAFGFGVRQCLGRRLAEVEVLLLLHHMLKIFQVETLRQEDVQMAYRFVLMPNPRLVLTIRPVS
Summary of the method: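 Mitochondrial fraction from SD rat adrenal glands, 4 µg protein, in 200 mM mannitol, 4.5 mM HEPES, 2.3 mM K phosphate pH 7.4, 0.1 mM EDTA, 0.03% BSA, 4.5 mM NADPH, 11 mM CaCl2. Substrate 10 nM [1,2-3H]-11-deoxycortisol. Test compound 1–1000 nM, diluted in DMF. Incubated 30 min at 37 °C, stopped with ethyl acetate. Final concentrations.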

[7] = AUC (0 to 24 hrs) in Crl:CD(SD)IGS rat at 10 mg/kg, po by HPLC analysis; type: ADME, organism-based; design: time < 24 hr, dose 10 mg/kg, route oral; conditions: plasma; summary of the method: as §3
Cytochrome P450 2C8 = biological target: T4, Cytochrome P450 2C8 (Homo sapiens, UniProt P10632); assay: Inhibition of human CYP2C8; type: ADME; summary of the method: as §2
T4 sequence (P10632 whole entry): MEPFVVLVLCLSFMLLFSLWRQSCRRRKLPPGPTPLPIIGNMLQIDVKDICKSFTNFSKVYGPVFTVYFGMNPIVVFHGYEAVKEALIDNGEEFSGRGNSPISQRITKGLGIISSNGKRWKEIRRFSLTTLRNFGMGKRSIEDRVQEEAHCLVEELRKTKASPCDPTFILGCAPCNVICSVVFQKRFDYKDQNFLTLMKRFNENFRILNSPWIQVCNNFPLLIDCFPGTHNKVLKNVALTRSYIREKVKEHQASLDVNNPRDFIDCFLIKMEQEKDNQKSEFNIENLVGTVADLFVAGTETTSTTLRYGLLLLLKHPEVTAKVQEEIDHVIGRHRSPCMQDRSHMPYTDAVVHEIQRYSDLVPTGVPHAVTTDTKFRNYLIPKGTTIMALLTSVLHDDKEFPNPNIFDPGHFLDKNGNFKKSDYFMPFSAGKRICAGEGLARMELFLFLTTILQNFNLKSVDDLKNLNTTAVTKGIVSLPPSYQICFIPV

Sequence of Cytochrome P450 2C9 (P11712 whole entry): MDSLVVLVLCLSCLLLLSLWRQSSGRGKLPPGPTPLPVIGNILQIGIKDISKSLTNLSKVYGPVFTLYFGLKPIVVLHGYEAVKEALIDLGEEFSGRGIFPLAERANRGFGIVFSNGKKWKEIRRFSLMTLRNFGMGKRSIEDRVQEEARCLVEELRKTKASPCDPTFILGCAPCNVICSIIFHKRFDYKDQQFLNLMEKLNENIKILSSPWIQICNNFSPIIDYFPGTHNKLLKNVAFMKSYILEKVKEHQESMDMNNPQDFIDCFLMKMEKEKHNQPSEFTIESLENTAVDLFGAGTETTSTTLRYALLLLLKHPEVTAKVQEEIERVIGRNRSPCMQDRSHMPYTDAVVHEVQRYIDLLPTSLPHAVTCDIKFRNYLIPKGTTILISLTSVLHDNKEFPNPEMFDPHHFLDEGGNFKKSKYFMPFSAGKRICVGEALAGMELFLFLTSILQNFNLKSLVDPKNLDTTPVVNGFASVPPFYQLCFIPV
Sequence of Cytochrome P450 3A4 (P08684 whole entry): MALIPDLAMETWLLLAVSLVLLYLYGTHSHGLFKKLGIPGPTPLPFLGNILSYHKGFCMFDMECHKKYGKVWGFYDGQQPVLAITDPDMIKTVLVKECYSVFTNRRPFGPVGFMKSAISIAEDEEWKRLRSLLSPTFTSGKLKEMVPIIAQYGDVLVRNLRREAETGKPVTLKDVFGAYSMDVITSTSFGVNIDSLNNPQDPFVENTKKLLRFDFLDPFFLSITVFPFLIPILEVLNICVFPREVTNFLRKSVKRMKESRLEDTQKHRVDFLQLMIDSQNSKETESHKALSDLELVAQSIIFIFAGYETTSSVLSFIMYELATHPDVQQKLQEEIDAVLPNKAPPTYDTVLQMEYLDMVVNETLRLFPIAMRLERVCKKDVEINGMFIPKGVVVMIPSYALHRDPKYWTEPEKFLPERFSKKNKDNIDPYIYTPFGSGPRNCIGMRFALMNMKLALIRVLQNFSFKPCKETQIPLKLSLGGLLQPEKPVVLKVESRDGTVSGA
Sequence of Cytochrome P450 2D6 (P10635 whole entry, canonical isoform): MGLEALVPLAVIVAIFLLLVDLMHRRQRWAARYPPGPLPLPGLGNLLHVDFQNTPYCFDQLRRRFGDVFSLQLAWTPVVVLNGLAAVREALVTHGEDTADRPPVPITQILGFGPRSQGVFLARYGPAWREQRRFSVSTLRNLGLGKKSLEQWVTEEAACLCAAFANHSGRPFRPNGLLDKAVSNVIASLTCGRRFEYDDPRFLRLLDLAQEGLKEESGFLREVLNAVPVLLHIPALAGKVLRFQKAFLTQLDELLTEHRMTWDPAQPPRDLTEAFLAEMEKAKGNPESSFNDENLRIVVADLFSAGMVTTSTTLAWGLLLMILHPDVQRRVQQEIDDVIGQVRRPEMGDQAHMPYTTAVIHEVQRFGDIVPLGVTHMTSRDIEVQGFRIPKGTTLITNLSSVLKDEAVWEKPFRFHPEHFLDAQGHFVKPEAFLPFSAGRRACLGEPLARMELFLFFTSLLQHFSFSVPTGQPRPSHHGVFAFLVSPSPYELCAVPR

IC50 (Cytochrome P450 3A4): > 10 µM
IC50 [1]: 0.019 µM
bioavailability [2]: 128%
IC50 [3]: < 0.01 µM
IC50 (Cytochrome P450 2D6): > 30 µM
Tmax [4]: 25.2 min
AUC(0-t) at 24 h [5]: 573 ng·h/mL
IC50 (Cytochrome P450 2C9): < 3 µM
Cmax [6]: 2940 ng/mL
IC50 (Cytochrome P450c11B3): > 1 µM
AUC(0-t) at 24 h [7]: 7320 ng·h/mL
IC50 (Cytochrome P450 2C8): 28 µM
SMILES: CC(C)[C@](O)(c1ccc2c3c(ccc2c1)C(=O)N(C)C3)c1cnc[nH]1
